# MrgX1 antagonist: blocks BAM8-22 activation of human MrgX1 receptor. MRGX1-HEK293 calcium flux, Fluo-4, BAM8-22 antagonism; stronger effect = lower value. 1.3% of 310,000 active. AID 588676. Q96LB2. B-score at 10 µM;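 active = calcium-response B-score plate-corrected more than 3 library SD below zero, starting fluorescence within 5 deviations, no agonist response on first addition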;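 also: peak minus trough fluorescence over baseline after final BAM8-22 challenge near maximal dose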
# Target sequence (Q96LB2 whole entry, looked up): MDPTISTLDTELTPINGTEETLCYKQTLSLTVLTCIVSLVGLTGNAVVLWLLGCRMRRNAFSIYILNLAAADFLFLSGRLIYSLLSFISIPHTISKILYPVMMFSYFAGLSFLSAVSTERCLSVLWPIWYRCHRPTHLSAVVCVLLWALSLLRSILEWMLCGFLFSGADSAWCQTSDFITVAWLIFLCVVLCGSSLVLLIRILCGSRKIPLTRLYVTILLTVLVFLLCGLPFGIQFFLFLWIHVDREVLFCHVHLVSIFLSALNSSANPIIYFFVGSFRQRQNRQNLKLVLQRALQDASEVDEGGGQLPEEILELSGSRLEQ
# MrgX1 PAM: human MrgX1 positive allosteric modulation, primary screen. MrgX1-HEK293, Fluo-4 calcium flux, FDSS; stronger effect = higher value. 0.63% of 310,000 active. B-score at 10 µM. AID 588675. Q96LB2;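 active = plate-corrected calcium response at least 3 library SD above typical, normal starting fluorescence, not activating the receptor alone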;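 also: compound read alongside a low EC10 to EC30 dose of BAM8-22 agonist; peak minus trough fluorescence over baseline measured at the second addition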
# MrgX1 ag: human MrgX1 receptor agonism, primary screen. Q96LB2. MrgX1-HEK293 cells, Fluo-4 calcium fluorescence, agonist mode; stronger effect = higher value. B-score at 10 µM. 0.44% of 310,000 active;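 active = calcium response B-score plate-corrected fluorescence ratio at least 3 library SD, with starting fluorescence B-score inside 5 SD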
#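 Assay system: MrgX1-expressing HEK293 cells / Amount: fifteen thousand cells per well / Doses: test compound in the initial addition of three / Timing: cells plated overnight, dye loaded 0.5 h 37 °C, 0.5 h room temperature / Technique: kinetic calcium dye fluorescence, Fluo-4 NW / Control set: positive and negative controls per plate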
# RGS4 inh: inhibitors of human RGS4. AID 463165. B-score at 10 µM. HEK293 M3R/RGS4 inducible, Fluo-4 calcium flux; stronger effect = higher value; triggered by carbachol at its EC20. P49798. 0.45% of 310,000 active;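 active = B-score, a plate-corrected calcium signal, over three deviations above library mean, with baseline fluorescence within five deviations of library mean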;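 also: RGS4 expression induced by doxycycline in cells with stable M3 receptor; B-score is computed from the integrated fluorescence ratio over baseline after carbachol; higher B-score means a larger calcium signal and so more RGS4 inhibition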
# Target sequence (P49798 whole entry, looked up): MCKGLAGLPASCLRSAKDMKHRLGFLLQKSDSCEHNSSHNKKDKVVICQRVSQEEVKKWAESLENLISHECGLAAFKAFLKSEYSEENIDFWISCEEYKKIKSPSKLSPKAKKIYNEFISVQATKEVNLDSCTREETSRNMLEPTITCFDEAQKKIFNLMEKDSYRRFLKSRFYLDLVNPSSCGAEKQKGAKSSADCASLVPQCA
# RGS4 pot: potentiators or activators of RGS4; HEK293 M3R/inducible RGS4, carbachol calcium flux Fluo4; stronger effect = lower value; B-score at 10 µM; 0.92% of 310,000 active; AID 463111;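 active = B-score of the integrated calcium signal more than 4 SD below the library mean, with starting fluorescence not abnormally high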;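 also: negative B-score means reduced calcium response which marks RGS4 activation or potentiation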
#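 test system = M3R-expressing HEK293 line, RGS4 induced by doxycycline | probe or stimulus = carbachol at ECmax as muscarinic agonist stimulus | timing = dye loading 30 min 37 °C, buffer rest 30 min RT | signal = calcium dye Fluo4 fluorescence | evaluation = B score from integrated fluorescence ratio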
# MrgX1 antag conf: confirmation of human MrgX1 receptor antagonists | shares compounds with MrgX1 antagonist | AID 602420 | remaining BAM8-22 calcium response % of control (stronger effect = lower value), % at 10 µM | MrgX1-HEK293, BAM8-22 calcium flux, Fluo-4; stronger effect = lower value | 19% of 2,300 active;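 active = remaining agonist calcium response no higher than 100% minus 3 SD of agonist-only control wells, with starting fluorescence near control levels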;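 also: agonist BAM8-22 given at a near maximal EC90 to ECmax level; peak minus minimum fluorescence divided by baseline after agonist addition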
# HEK293 Ca flux: counter-screen for MrgX1 antagonists: effect in parental HEK293 cells | shares compounds with MrgX1 antagonist | Fluo-4 calcium fluorescence, FDSS | fluorescence ratio F(max-min)/F0 at 10 µM | 2% of 4,000 active | AID 624111;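 active = duplicate-averaged calcium fluorescence ratio at least three times the standard deviation of buffer wells, a nonspecific response in parental cells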
# HEK293 Ca counter: activity in parental HEK293 cells without MrgX1; AID 624114; 0.4% of 4,000 active; fluorescence ratio F(max-min)/F0 at 10 µM; shares compounds with MrgX1 antagonist; parental HEK293 calcium flux, Fluo-4 fluorescence ratio; stronger effect = higher value;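 active = calcium fluorescence ratio, averaged over duplicates, at least 3 SD of the buffer-well ratio, meaning a nonspecific response in receptor-free cells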;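 also: untransfected parental HEK293 lacking MrgX1 used as counterscreen for MrgX1 allosteric activators; fluorescence change taken during the second addition on a kinetic imager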
# HEK293 Ca cntr2: MrgX1 activator counter-screen hit in parental HEK293 cells. 8.7% of 4,000 active. fluorescence ratio F(max-min)/F0 at 10 µM. Fluo-4 calcium fluorescence (FDSS); stronger effect = higher value. AID 624115. shares compounds with MrgX1 antagonist;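 active = calcium fluorescence ratio at least three times the spread of buffer wells, meaning a non-specific response in parental cells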
# * hit, by the source's call; i = inactive; . = not tested or not shown. Most compounds without a hit are left out; they make up all but 3.5% or so of the library.
SMILES,MrgX1 antagonist,MrgX1 PAM,MrgX1 ag,RGS4 inh,RGS4 pot,MrgX1 antag conf,HEK293 Ca flux,HEK293 Ca counter,HEK293 Ca cntr2
CCOC(=O)c1cc[nH]c1CC(=O)NC,i,i,i,i,i,.,.,.,.
Cc1ccc(Cl)cc1NC(=O)c1cccc(OC(F)F)c1,-4.7*,i,i,i,i,i,i,i,i
COc1ccccc1CC(=O)Nc1ccon1,i,i,i,i,i,.,.,.,.
COc1ccccc1NC(=O)c1nn(C)cc1Br,-7.6*,i,i,.,.,i,i,i,i
O=C(Nc1ccc(S(=O)(=O)N2CCc3ccccc32)cc1)c1ccco1,-4.8*,i,i,i,i,i,i,i,i
COc1cc(OC)cc(C(=O)NC(=S)Nc2ccc(NC(=O)c3ccco3)cc2)c1,-5.1*,i,i,i,i,i,i,i,i
O=C(NCCCCNC(=O)c1cccnc1Cl)c1cccnc1Cl,-4.8*,i,i,i,i,i,i,i,i
CCOc1ccc(NC(=O)COC(=O)COc2cccc3c2OC(C)(C)C3)cc1,i,i,i,i,i,.,.,.,.
CCC(=O)Nc1nc(N)n(-c2ccccc2)n1,-6.9*,i,i,i,i,i,i,i,i
O=C(N/C=C/c1ccccc1)c1ccccc1,i,i,i,i,i,.,.,.,.
COc1ccc(C(=O)CC(=O)C(=O)Nc2ccc(OC)c(Cl)c2)cc1,-5.1*,i,i,i,i,i,i,i,i
COc1ccc(C(=O)N(c2ccc(OC)cc2)S(=O)(=O)c2cccs2)cc1,-4.9*,i,i,i,i,i,i,i,i
COC(=O)C1=CN(C2CC2)C=C(C(=O)OC)C1c1ccc(C(=O)OC)cc1,i,i,i,i,i,.,.,.,.
CCCCNC(=S)Nc1ccc(SC(F)F)cc1,-6.9*,i,i,i,i,i,i,i,i
Cc1ccc(NS(=O)(=O)c2ccc(-c3csc(C)n3)s2)c(C)c1,i,i,i,i,i,.,.,.,.
NC(=O)c1ccsc1NC(=O)CSc1ccccc1F,-4.9*,i,i,i,i,i,i,i,i
c1ccc(CN2CCN(c3ncnc4c3[nH]c3ccccc34)CC2)cc1,-6.1*,i,i,i,i,53%*,i,i,i
Cc1ccc(C)c(-c2nnc(NC(=O)CCS(=O)(=O)c3ccc(F)cc3)o2)c1,-4.7*,i,i,i,i,i,i,i,i
N#CC1=C(N)Oc2cc3c(cc2C1c1ccc(Cl)cc1)OCO3 (stereo unspecified),-7.9*,i,i,i,i,i,i,i,i
Cc1[nH]c2ccccc2c1C1(O)C(=O)N(C(C)C)c2ccccc21 (stereo unspecified),i,i,i,i,i,.,.,.,.
CCCC(O)(CCN1CCCCC1)c1ccc(OCC)cc1 (stereo unspecified),i,i,i,i,i,.,.,.,.
CCc1cc2c3c(c(=O)oc2cc1OC(C)C(=O)O)CCCC3 (stereo unspecified),i,i,i,i,i,.,.,.,.
COc1cccc(-c2nc(CS(=O)(=O)CC(=O)N3CCc4ccccc43)c(C)o2)c1,-4.9*,i,i,i,i,i,i,i,i
COc1cc(C(=O)NCc2ncccc2C)ccc1OC1CCN(C(C)=O)CC1,i,i,i,i,i,.,.,.,.
COc1ccc(N2CCN(CCCNC(=O)C(=O)c3c(C)n(C)c4ccccc34)CC2)cc1,i,i,i,i,i,.,.,.,.
SMILES,MrgX1 antagonist,MrgX1 PAM,MrgX1 ag,RGS4 inh,RGS4 pot,MrgX1 antag conf,HEK293 Ca flux,HEK293 Ca counter,HEK293 Ca cntr2
CCCSCCCNC(=O)CC1Oc2ccccc2NC1=O (stereo unspecified),-4.9*,i,i,i,i,i,i,i,i
CCC1CCCCN1CCCNC(=O)CS(=O)(=O)Cc1nc(-c2cccc(OC)c2)oc1C (stereo unspecified),i,i,i,i,i,.,.,.,.
COc1ccc(NC(=O)Cc2nnc(SCC(=O)Nc3ccccc3)n2C)cc1,i,i,i,i,i,.,.,.,.
CCNC(=O)NC1c2ccccc2CSc2ccccc21 (stereo unspecified),i,i,i,i,i,.,.,.,.
O=C(CCc1ccccc1)NC1CCSC1=O (stereo unspecified),-6.1*,i,i,i,i,i,i,i,i
CN1CCN(C(=O)CCN2C(=O)/C(=C/c3cccc(Br)c3)SC2=S)CC1,i,i,i,i,i,.,.,.,.
COc1ccc(S(=O)(=O)N2CCCCC2)cc1NC(=O)c1ccc2ccccc2n1,i,i,i,i,i,.,.,.,.
COc1cc(NC(=O)c2ccc(S(=O)(=O)N(C)C)cc2)cc(OC)c1OC,-5.3*,i,i,i,i,i,i,i,i
CC1CCC(NC(=O)COC(=O)C2CC3CCCC(C2)C3=O)CC1 (stereo unspecified),-7.9*,i,i,i,i,i,i,i,i
Cc1ccc2nc(-c3ccc(NC(=O)CSc4ccccc4)cc3)[nH]c2c1,-5.3*,i,i,i,i,i,i,i,i
Cc1cccc(Cn2nc(C)cc2NC(=O)CCCn2ccc([N+](=O)[O-])n2)c1,i,i,i,i,i,.,.,.,.
O=C1CC(=O)N(CCc2ccccc2)C(=O)N1CCc1ccccc1,-11*,i,i,i,i,79%*,i,i,i
O=C1CC(NS(=O)(=O)c2cccs2)CN1c1cccc(F)c1 (stereo unspecified),i,i,i,i,i,.,.,.,.
